High-throughput results as filed in PubChem BioAssay.
HCV NS3 hel inh – inhibitors of Hepatitis C virus NS3 helicase | NS3 helicase DNA unwinding, Cy5 molecular beacon fluorescence | inhibition, % at 10.9 µM | 290,000 compounds, 0.56% hits;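 active = inhibition above the mean of all tested compounds plus 3 SD, set per campaign, cut at about 35% in these data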
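System: HCV NS3 helicase fragment; control set: DMSO and thioflavine S; technique: Cy5 fluorescence at 0 and 60 min, beacon hairpin quenching; reagent: beacon DNA duplex substrate plus ATP; replicates: singlicate; schedule: 1 h reaction at 25 °C, ATP-initiated; medium: MOPS buffer pH 6.5 with MgCl2, DTT, Tween20, BSA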
ZTA DNA inh – counter-screen for EBNA-1 inhibitors: inhibitors of Epstein-Barr virus ZTA; P03206; ZTA-DNA binding, fluorescence polarization; inhibition, % at 11 µM; 320,000 compounds, 0.15% hits; in the data active = inhibition above about 33%
Target sequence (P03206 whole entry, looked up): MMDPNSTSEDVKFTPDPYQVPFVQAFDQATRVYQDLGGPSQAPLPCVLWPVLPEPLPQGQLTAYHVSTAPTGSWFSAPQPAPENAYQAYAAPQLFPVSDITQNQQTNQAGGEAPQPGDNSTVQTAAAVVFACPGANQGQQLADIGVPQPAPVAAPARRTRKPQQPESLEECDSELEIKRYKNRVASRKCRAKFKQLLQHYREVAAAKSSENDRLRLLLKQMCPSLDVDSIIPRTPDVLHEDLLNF
EBV gp42 inh – inhibitors of Epstein-Barr virus glycoprotein 42; Q1HVG2; Fluorescence polarization binding assay, mP read-out; inhibition, % (tested at 21.74 µM); 220,000 compounds, 0.42% hits; in the data active = inhibition above about 50%
GPR7 antag – blocks human GPR7 receptor signaling | 290,000 compounds, 1.1% hits | GPR7-expressing cells, fluorescence antagonist assay | P48145 | inhibition, % at 4.4 µM; in the data active = inhibition above about 16%, passing the limit was not always enough;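 note: cells stimulated with the agonist NPW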
Target sequence (P48145 whole entry, looked up): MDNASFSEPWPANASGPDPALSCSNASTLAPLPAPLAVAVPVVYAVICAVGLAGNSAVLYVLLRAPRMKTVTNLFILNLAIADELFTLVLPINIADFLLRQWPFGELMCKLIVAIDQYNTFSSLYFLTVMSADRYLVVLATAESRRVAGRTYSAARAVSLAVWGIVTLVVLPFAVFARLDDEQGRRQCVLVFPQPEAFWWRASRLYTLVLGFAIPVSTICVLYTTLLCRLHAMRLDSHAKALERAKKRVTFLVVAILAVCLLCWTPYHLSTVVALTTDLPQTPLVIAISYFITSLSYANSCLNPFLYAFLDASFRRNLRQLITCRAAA
EBNA-1 inhibitor – blocks EBNA-1 binding to DNA; 300,000 compounds, 0.34% hits; EBNA-1 DNA binding, fluorescence polarization; inhibition, % at 14.8 µM; AID 1950; in the data active = inhibition above about 28%
core dimer inh – HCV core protein dimerization inhibition; TR-FRET GST/Flag-core106 dimerization, 1536-well; inhibition, % at 5 µM; 300,000 compounds, 0.33% hits; AID 1899;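 active = inhibition above the mean of all tested compounds plus 3 SD, set per screening campaign, cut at about 45% in these data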
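System: GST-tagged and Flag-tagged HCV core protein residues 1-106 / Input: core106 proteins, GST 13.5 nM and Flag 17 nM / Buffer or medium: KF-containing HEPES buffer, pH 7.45, DTT, CHAPS, BSA / Probe or stimulus: Eu-anti-GST and XL665-anti-Flag labelled anti-tag antibodies / Schedule: 4 h, 22.5 °C incubation / Technique: TR-FRET 671 and 617 nm emission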
EBNA-1 inh conf – EBNA-1 (EBV) inhibition, confirmation; shares compounds with EBNA-1 inhibitor; Recombinant EBNA-1 DBD, Cy5-DNA fluorescence polarization; inhibition, % at 14.8 µM; 830 compounds, 35% hits;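 active = mean inhibition across replicates above a set limit taken from the earlier primary screen, cut at about 28% in these data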
ZTA DNA inh trip – counter-screen for EBNA-1 inhibitors: Epstein-Barr virus ZTA inhibitors, triplicate | 830 tested, under 10 active | Zta-ZRE DNA binding, Cy5 fluorescence polarization | inhibition, % at 11.1 µM | shares compounds with EBNA-1 inhibitor;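 active = mean inhibition over triplicates above a set limit taken from the primary EBNA-1 screen, cut at about 37% in these data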;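 note: purified full length Zta protein with Cy5 labeled ZRE DNA probe; inhibitors lower polarization by freeing the labeled DNA probe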
Numbers stand for hits; n = inactive; x = not tested or not shown; + = active, no number. In the library only some 2.3% were active in any assay of this set; here they are far more common.

SMILES | HCV NS3 hel inh | ZTA DNA inh | EBV gp42 inh | GPR7 antag | EBNA-1 inhibitor | core dimer inh | EBNA-1 inh conf | ZTA DNA inh trip
Cc1cc(C)c2oc(-c3ccc(C)c(NC(=S)NC(=O)c4cccs4)c3)nc2c1 | n | n | n | n | n | n | x | x
CCOc1cc(C2C3=C(CC(C)(C)CC3=O)OC3=C2C(=O)CC(C)(C)C3)cc([N+](=O)[O-])c1O | n | n | n | n | n | n | x | x
O=C(CSc1ncnc2c1oc1ccccc12)Nc1cccc(F)c1 | n | n | n | n | 34.4 | n | 54.2 | n
CCC(C)NC(=O)C1CCN(S(=O)(=O)c2cc([N+](=O)[O-])ccc2Cl)CC1 (centres undefined) | n | n | n | n | n | n | x | x
Cc1ccccc1OCc1nnc(SCC(=O)Nc2ccc3nc(SCC(=O)Nc4ccccc4)sc3c2)n1C | n | n | n | n | 44.1 | n | 43.0 | n
Cc1cccc(NC(=O)/C(C#N)=C/c2cn(CC(=O)NCc3ccco3)c3ccccc23)c1C | n | n | n | n | 35.4 | n | 29.9 | n
COCCCNC(=O)CSc1ccsc1[N+](=O)[O-] | n | n | n | n | n | n | x | x
Cc1ccc(-c2nc3ccccc3o2)cc1NC(=S)NC(=O)c1cccs1 | n | n | n | n | 36 | n | n | n
COc1cc(NC(=S)NC(=O)c2ccc(F)cc2)ccc1NC(=O)c1ccco1 | n | n | n | n | 40.1 | n | 34.7 | n
CCOc1ccc(NC(=O)CCC(=O)N/N=C/c2ccc3c(c2)OCO3)cc1 | n | n | n | n | 35 | n | n | n
COc1ccc(/C=C/C(=O)Oc2cccc(/C=N/NC(=O)c3cccc(F)c3)c2)cc1 | n | n | n | 18.5 | 28.8 | n | n | n
O=C(Cn1cnc2c(nnn2Cc2ccc(Cl)cc2)c1=O)OCc1ccccc1 | n | n | n | n | 29.9 | n | n | n
CCOC(=O)c1ccc(NC(=O)c2ccc(C)c(S(=O)(=O)N3CCOCC3)c2)cc1 | n | n | n | n | n | n | x | x
CC(C)C(=O)Nc1cccc(C(=O)OCC(=O)c2ccc(Cl)cc2Cl)c1 | n | n | n | n | 41 | n | 79 | n
Cc1cc(C)n(CC(C)NCc2cn[nH]c2-c2ccc(C)c(C)c2)n1 (centres undefined) | n | n | n | n | n | n | x | x
COc1ccc(C2=CC3=CC(=O)C(C)(O)C(=O)C3=CO2)cc1 (centres undefined) | x | n | x | x | n | n | x | x
O=C(CSc1ccsc1[N+](=O)[O-])N1CCN(c2ccccc2)CC1 | n | n | n | n | n | n | x | x
CC[n+]1ccc(/C=C/c2c[nH]c3ccccc23)cc1 | n | n | x | n | 42 | n | n | n
CC1CCC(C(C)C)C(OC(=O)C[n+]2cccc(C(N)=O)c2)C1 (centres undefined) | n | n | n | n | n | n | x | x
COc1cc(NC(=S)NC(=O)c2cc(C)cc(C)c2)ccc1NC(=O)c1cccs1 | n | n | n | n | 69.9 | n | n | n
COCCNC(=O)c1ccc(-n2c(SCc3cc(F)ccc3F)nc3ccccc3c2=O)cc1 | n | n | n | n | 39.6 | n | n | n
CCOC(=O)C1CCC(CNCc2ccc(Cl)cc2)CC1 (centres undefined) | n | n | n | n | n | n | x | x
CC1C/C(=C/c2cccs2)C(=O)/C(=C/c2cccs2)C1 (centres undefined) | n | n | n | n | n | n | x | x
O=C(CCN1C(=O)CSc2ccccc21)Nc1ccc(OC(F)(F)F)cc1 | x | n | x | x | x | x | x | x
COC(=O)c1cccc(S(=O)(=O)N2CCC(NC(=O)Nc3cccc(F)c3)CC2)c1 | n | n | n | n | 36.0 | n | 60.6 | n
SMILES | HCV NS3 hel inh | ZTA DNA inh | EBV gp42 inh | GPR7 antag | EBNA-1 inhibitor | core dimer inh | EBNA-1 inh conf | ZTA DNA inh trip
C=CCNCCOCCOc1ccc(Cl)cc1C(C)(C)C | n | n | n | n | n | n | x | x
O=C(CSc1ccc(Br)cc1)N1CCN(S(=O)(=O)c2ccccc2)CC1 | n | n | x | n | n | n | x | x
CCCN(CC(=O)Nc1ccc(C(N)=O)cc1)CC(=O)Nc1ccc(Cl)cc1Cl | n | n | n | n | 28.7 | n | n | n
CCCCN(C(=O)c1ccc(-c2ccc([N+](=O)[O-])cc2)o1)c1c(N)n(CC(C)C)c(=O)[nH]c1=O | x | n | x | x | x | x | x | x
Cc1ccc(S(=O)(=O)N2CCC(C(=O)OCC(=O)N3CCc4ccccc43)CC2)cc1 | n | n | n | n | 33 | n | n | n
O=C1CCCN1C(=O)CSc1ccc2ccccc2n1 | x | n | x | x | x | x | x | x
CC(=O)Nc1ccc(S(=O)(=O)NCCCN2CCOCC2)cc1 | n | n | x | n | n | n | x | x
CCc1ccccc1NC(=S)N=Nc1c(O)n(C)c2ccc(S(=O)(=O)N3CCOCC3)cc12 | n | n | n | n | 49.1 | n | n | n
N#Cc1sc2nc(C3CC3)cc(-c3ccccc3)c2c1N | n | n | n | n | n | n | x | x
CN(C)S(=O)(=O)c1cccc(CNCC2COc3ccccc3O2)c1 (centres undefined) | n | n | x | n | n | n | x | x
CCOc1cc(/C=N/NC(=O)C(=O)N/N=C/c2ccc(O)c(OCC)c2)ccc1O | n | n | x | n | 27.7 | n | n | n
Cc1cccc(N2CCN(S(=O)(=O)c3ccc4c(c3)n(C)c(=O)c(=O)n4C)CC2C)c1 (centres undefined) | n | n | n | n | 35.5 | n | n | n
CNc1ccccc1C(=O)OCC(=O)c1ccccc1 | n | n | n | n | n | n | x | x
CN(C)c1ccc(/C=C(\C#N)C(=O)NCc2ccco2)cc1 | n | n | n | n | 44 | n | 69 | n
NC(=O)c1ccc(NC(=O)COC(=O)/C=C/c2ccc3c(c2)OCO3)cc1 | n | n | n | n | 32 | n | n | n
Cc1cc(C)c(S(=O)(=O)CCC(C)C)c(=O)[nH]1 | n | n | n | n | n | n | x | x
Cn1c(/C(C#N)=C/c2ccc(-c3ccc(S(N)(=O)=O)cc3)o2)nc2ccccc21 | n | n | n | n | 39.9 | n | 38.4 | n
Cn1c(NC(=O)c2cccc(Cn3cc(Cl)cn3)c2)nc2ccccc21 | n | n | n | n | 41.2 | n | 33.6 | n
COc1ccccc1NC(=O)CS(=O)(=O)c1cn(CC(=O)N2CCOCC2)c2ccccc12 | n | n | n | n | n | n | x | x
Cc1nc2nc(-c3ccccc3)nn2c(C)c1C | x | n | x | x | + | n | n | n
Cc1ccc(-c2csc(NC(=O)CSc3ncn(-c4ccccc4)n3)n2)cc1 | n | n | n | n | 41 | n | n | n
COc1ccc(C(CNC(=O)COc2ccc(C)c(C)c2)N2CCCCC2)cc1 (centres undefined) | n | n | x | n | n | n | x | x
